Values belong to the compound of their own block, whether it stands above or below them.
What was measured:
[1] = Clinical study: safety and tolerability; assay type: in vivo, human
Summary of the method: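 Healthy men given finerenone 40 mg once daily for 10 days, with rosuvastatin. Supine BP, HR and 12-lead ECG recorded after 15 min rest, pre-dose and up to 24 h post-dose. Haematology and chemistry including serum electrolytes taken pre-dose and at 24 and 48 h, except after separated dosing. Adverse events elicited with non-leading questions through follow-up.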

[2] = biological target: T1, OATP1B1 (Homo sapiens, UniProt Q9Y6L6); assay: Uptake assay for OATP1B1 inhibition in HEK-OATP1B1 cells; assay type: in vitro ADME
T1 sequence (Q9Y6L6 1-691): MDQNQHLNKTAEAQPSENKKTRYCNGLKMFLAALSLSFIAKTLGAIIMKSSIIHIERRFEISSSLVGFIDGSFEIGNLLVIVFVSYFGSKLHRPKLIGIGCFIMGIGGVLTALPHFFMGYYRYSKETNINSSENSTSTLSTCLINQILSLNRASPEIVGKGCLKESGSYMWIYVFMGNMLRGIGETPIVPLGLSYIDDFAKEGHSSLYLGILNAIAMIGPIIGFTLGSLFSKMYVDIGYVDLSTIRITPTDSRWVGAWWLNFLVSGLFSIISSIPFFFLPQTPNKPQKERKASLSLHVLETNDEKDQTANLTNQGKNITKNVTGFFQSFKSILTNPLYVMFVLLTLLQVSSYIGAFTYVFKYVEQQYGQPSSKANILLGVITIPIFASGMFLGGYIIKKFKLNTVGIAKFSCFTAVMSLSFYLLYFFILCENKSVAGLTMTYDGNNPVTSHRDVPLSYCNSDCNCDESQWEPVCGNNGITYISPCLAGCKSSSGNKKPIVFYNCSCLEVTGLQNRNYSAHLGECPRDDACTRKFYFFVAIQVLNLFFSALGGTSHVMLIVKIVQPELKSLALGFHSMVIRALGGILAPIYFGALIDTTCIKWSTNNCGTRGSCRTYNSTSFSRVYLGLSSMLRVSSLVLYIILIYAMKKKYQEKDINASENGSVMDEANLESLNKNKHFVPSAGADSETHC
Summary of the method: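 OATP1B1 uptake measured across a test-compound concentration range. IC50 reported as greater than the top concentration if inhibition stayed below 50%, and that concentration was then used in the calculation. AUC ratio estimated by the basic static model, assuming substrate clearance runs solely via the transporter.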

[3] = biological target: T2, OATP1B3 (Homo sapiens, UniProt Q9NPD5); assay: Uptake assay for OATP1B3 inhibition in HEK-OATP1B3 cells; assay type: in vitro ADME
T2 sequence (Q9NPD5 1-702): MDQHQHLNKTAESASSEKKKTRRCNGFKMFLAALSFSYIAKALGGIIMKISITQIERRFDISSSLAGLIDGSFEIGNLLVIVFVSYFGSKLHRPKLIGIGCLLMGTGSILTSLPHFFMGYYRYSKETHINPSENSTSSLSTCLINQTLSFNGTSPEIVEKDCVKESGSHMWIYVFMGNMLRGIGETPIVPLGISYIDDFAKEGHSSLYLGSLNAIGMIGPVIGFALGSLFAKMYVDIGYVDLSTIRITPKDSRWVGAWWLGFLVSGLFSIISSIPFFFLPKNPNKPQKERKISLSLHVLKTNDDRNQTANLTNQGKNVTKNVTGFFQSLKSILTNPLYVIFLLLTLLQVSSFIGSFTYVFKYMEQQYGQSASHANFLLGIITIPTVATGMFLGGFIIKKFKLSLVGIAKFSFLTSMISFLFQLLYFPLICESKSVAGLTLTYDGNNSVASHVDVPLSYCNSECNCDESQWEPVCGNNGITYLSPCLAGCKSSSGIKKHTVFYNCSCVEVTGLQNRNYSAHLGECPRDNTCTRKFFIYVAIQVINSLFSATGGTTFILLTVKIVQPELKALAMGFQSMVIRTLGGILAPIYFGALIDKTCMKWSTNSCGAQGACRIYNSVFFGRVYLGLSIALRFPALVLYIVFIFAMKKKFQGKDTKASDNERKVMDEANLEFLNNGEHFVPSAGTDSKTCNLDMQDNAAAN
Summary of the method: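 Transporter-mediated transport measured across a test-compound concentration range. Where inhibition stayed below 50% at the top concentration, IC50 was reported as greater than the highest tested concentration.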

[4] = finerenone 20 mg; cited from earlier work
[5] = cited from earlier work
[6] = cited from earlier work; remark: listed apart in the source

- IC50 [2]: 3.2 µM
- predicted AUC ratio (AUCR), inhibition of OATP1B1 ([2]; basic model R = 1 + [I]inlet,max,u (or Cmax,u)/IC50): 1.182
- IC50 [3]: > 10 µM
Structure (SMILES): CCOc1ncc(C)c2c1[C@H](c1ccc(C#N)cc1OC)C(C(N)=O)=C(C)N2 [Finerenone, finerenone]
- changes in potassium levels ([1]; finerenone 40 mg): no relevant changes in potassium levels
- serious or severe adverse events ([1]; finerenone 40 mg alone or with rosuvastatin): no serious or severe AEs
- tolerability ([1]; repeated doses of finerenone 40 mg once daily, healthy male volunteers): well tolerated
- effect on repaglinide (CYP2C8 and OATP substrate) [4]: no effect
- absolute bioavailability [5]: 43.5%
- administered dose excreted in feces [5]: approximately 20%
- administered dose excreted in urine [5]: About 80%
- dose excreted unchanged in feces [5]: < 0.2%
- dose excreted unchanged in urine [5]: < 1%
- share of metabolic clearance by CYP3A4 ([5]; remainder attributable to CYP2C8): about 90%

Structure (SMILES): CC(C)c1nc(N(C)S(C)(=O)=O)nc(-c2ccc(F)cc2)c1/C=C/[C@@H](O)C[C@@H](O)CC(=O)O [Rosuvastatin, rosuvastatin]
- Tmax (expected) [6]: approximately 5 h

Structure (SMILES): CC1=NN(c2ccc(C)c(C)c2)C(=O)/C1=N\Nc1cccc(-c2cccc(C(=O)O)c2)c1O [eltrombopag]
- rosuvastatin AUC ratio [6]: 1.55
- rosuvastatin Cmax ratio [6]: 2.03

Structure (SMILES): Cc1ccc(C)c(OCCCC(C)(C)C(=O)O)c1 [gemfibrozil]
- increase of rosuvastatin AUC [6]: 1.88 fold
- increase of rosuvastatin Cmax [6]: 2.21 fold

Structure (SMILES): CO[C@H]1/C=C/O[C@@]2(C)Oc3c(C)c(O)c4c(O)c(c(/C=N/N5CCN(C)CC5)c(O)c4c3C2=O)NC(=O)/C(C)=C\C=C\[C@H](C)[C@H](O)[C@@H](C)[C@@H](O)[C@@H](C)[C@H](OC(C)=O)[C@@H]1C [rifampicin]
- CP-I AUC ratio [6]: 4.0
- CP-III AUC ratio [6]: 3.3
- rosuvastatin AUC ratio [6]: 5.0
